Assay outcomes (PubChem)
HCT116 PTEN-null: growth suppression of PTEN-null HCT116, primary screen, cell-based, CellTiter-Glo; viability, % at 10 µM; AID 827, 2007; HCT116 PTEN-null viability, 60 h; hits give low values; 140,000 compounds, 1.2% hits;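 active = viability at or below a set limit, 4 SD under the median of all tested compounds, cut at about 3.7% in these data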;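 also: PTEN knockout HCT116 line with beta catenin targeted HCT116 as companion control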
Lung fibro prol: antiproliferative effect on LL 47 fibroblasts – human, LL 47 cells, CellTiter-Glo luminescence, primary screen. LL 47 human lung fibroblast viability, ATP luminescence; hits give low values. viability, % at 10 µM. 85,000 compounds, 1.1% hits. AID 719, 2007;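 active = viability at or below 50% in the single dose screen; inactive = viability above 50%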;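 also: compound exposure lasted 72 h before the ATP readout; 100% = median luminescence of untreated cell-only wells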
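Signal: luminescent ATP detection, CellTiter-Glo; assay system: LL 47 human lung fibroblasts; input: 1,150 cells/well; incubation: overnight cell rest, 72 h compound treatment at 37 °C; measure: % viability versus median cells-only luminescence; medium: IMEM growth medium with 15% fetal bovine serum; dosing: compound addition at 0.1% DMSO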
Calb biofilm kill: clotrimazole potentiators killing Candida biofilms, primary screen, with clotrimazole, Alamar Blue. C. albicans biofilm + clotrimazole. inhibition, % at 6 µM. 85,000 compounds, 0.14% hits. AID 834, 2007;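 active = inhibition above 20%; inactive = inhibition below 20%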;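 also: preformed 24 hr biofilms exposed to compound for 48 hr; 0% = biofilm without compound and 100% = blank killed by clotrimazole plus chlorhexidine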
bCat KO growth: primary screen for growth suppressors in beta-catenin knockout HCT116 cells (colon tumor, human); HCT116 beta-catenin knockout viability, CellTiter-Glo, 60 h; hits give low values; viability, % at 10 µM; 140,000 compounds, 1.5% hits; AID 818, 2007;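 active = viability at or under a set limit, the compound median less 4 SD, cut at about 6% in these data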;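 also: 0% = Hyamine 1622 control at 20 µM and 100% = untreated cell control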
HUVEC inhibit: inhibitors of HUVEC proliferation, primary screen, cell-based, 384-well; AID 648, 2007; CellTiter-Glo luminescence, 72 h; hits give low values; viability, % at 10 µM (by protocol); 86,000 compounds, 1.1% hits;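 active = viability at or below 30%; inactive = viability above 30%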;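 also: 100% = median luminescence of DMSO-only cell control wells on each plate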
H69AR inhibit: proliferation blockers of H69AR lung cancer cells, primary screen, cell-based, human, 86K library; H69AR lung tumor viability, ATP luminescence, 72 h; hits give low values; viability, % at 10 µM; 85,000 compounds, 6% hits; AID 598, 2007;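 active = viability at or below 40%; inactive = viability above 40%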;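 also: multidrug resistant small cell line overexpressing MRP-1 efflux transporter; 100% = mean luminescence of untreated control wells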
* hit, by the source's call; / = no result given. The entries come from a sample that favours hits as a whole.

SMILES | HCT116 PTEN-null | Lung fibro prol | Calb biofilm kill | bCat KO growth | HUVEC inhibit | H69AR inhibit
CC(O)/C=C/c1ccc2ccccc2n1 (stereo not given) | 15.2 | 70.8 | 1.9 | 12.9 | 70.4 | 23.4*
Cn1c(SCC(=O)N/N=C/c2ccc([N+](=O)[O-])s2)nnc1-c1ccccc1 | 1.6* | / | / | 1.9* | / | /
CC1CCc2cc(F)ccc2N1C(=O)c1ccc2c(c1)OCO2 (stereo not given) | 83.0 | 94.7 | 11.5 | 87.0 | 107.4 | 92.5
N=C1SC(c2ccccc2)C(=O)N1c1ncc(Cc2ccccc2Cl)s1 (stereo not given) | 17.3 | / | / | 22.9 | / | /
CCOC(=O)Nc1ccc2c(c1)N(C(=O)CCN1CCOCC1)c1ccccc1S2=O (stereo not given) | 15.6 | 73.5 | 2.9 | 8.6 | 72.9 | 1.9*
CC1=CC(C)(C)Nc2ccc(OC(=O)CN3C(=O)c4ccccc4C3=O)cc21 | 1.5* | / | / | 1.4* | / | /
O=C(OCC(=O)N(C1CCCCC1)C1CCCCC1)c1cnccn1 | 85.4 | 106.5 | -1.8 | 78.5 | 98.1 | 1.2*
CC1(C)Cc2c(c(N3CCOCC3)nc3sc4c(N5CCOCC5)nnnc4c23)CS1 | 103.1 | / | / | 104.6 | / | /
CCOc1ccc(NC(=O)CCCc2cc(-c3ccc(OCC)cc3)on2)cc1 | 69.5 | 87.8 | 2.8 | 75.9 | 94.0 | 51.1
COCCNC(=O)c1noc2c1CCc1cc(OC)ccc1-2 | 95.7 | 107.0 | 6.5 | 100.3 | 109.7 | 102.8
COC(=O)c1ccc(Cl)c(NC(C)=O)c1 | 93.3 | / | / | 96.4 | / | /
Cc1cc(NC(=O)CC(C)(C)C)nc2c1c(=O)oc1ccccc12 | 83.9 | 87.5 | 6.7 | 86.7 | 86.6 | 56.1
O=C(Nc1ccccc1-c1nc2ccccc2s1)c1ccc(Br)o1 | 37.9 | 96.2 | 5.1 | 47.4 | 47.4 | 14.9*
Cc1csc(NC(=O)c2c(O)c3c(n(CC(C)C)c2=O)CCCC3)n1 | 71.8 | 91.2 | 13.5 | 67.3 | 118.6 | 32.6*
N/C(=N\S(=O)(=O)c1ccc(Cl)s1)c1ccccc1 | 102.7 | 101.3 | 10.2 | 90.9 | 92.8 | 96.5
COc1cc2nc(N3CCN(C(=O)c4ccco4)CC3)nc(N)c2cc1OC | 5.0 | 22.2* | 7.3 | 7.2 | 86.9 | 10.2*
CCOc1ccc2nc(NC(=O)C3CCN(S(=O)(=O)c4cnc[nH]4)CC3)sc2c1 | 83.0 | 88.2 | 3.6 | 77.1 | 87.7 | 58.2
N#Cc1c(Oc2ccc3ccccc3c2)sc(C(=O)c2ccccc2)c1N | 14.3 | / | / | 16.3 | / | /
Cc1ccc2c(c1)nnn2C1CCN(S(=O)(=O)c2ccc(C(=O)N(C)C3CCCCC3)cc2)CC1 | 49.2 | 102.7 | -2.2 | 37.7 | 74.9 | 31.6*
COC(=O)c1ccc(NC(=O)c2sc3nc(-c4ccccc4)cn3c2C)cc1 | 56.6 | 100.3 | 3.4 | 60.6 | 69.7 | 36.7*
Cc1cc(Cl)ccc1OCc1nc(-c2ccc(O)cc2)n[nH]1 | 88.5 | 111.0 | 1.2 | 91.9 | 72.4 | 22.0*
CCOC(=O)c1c(C(C)(C)C)oc2ccc(O)cc12 | 77.7 | 93.8 | 1.0 | 83.1 | 46.5 | 29.9*
C=C(C)n1c(=O)[nH]c2ccccc21 | 84.0 | 101.4 | / | 70.0 | 97.8 | 79.7
CCCCCC(=O)O[C@]1(C(C)=O)CC[C@H]2[C@@H]3CCC4=CC(=O)CC[C@]4(C)[C@H]3CC[C@@]21C | 6.8 | 85.0 | 17.2 | 4.8* | 70.7 | 4.8*
O=C(NCC1OCCc2ccccc21)c1ccc(NC(=O)c2ccc(Cl)cc2)cc1 (stereo not given) | 26.3 | / | / | 54.7 | / | /
SMILES | HCT116 PTEN-null | Lung fibro prol | Calb biofilm kill | bCat KO growth | HUVEC inhibit | H69AR inhibit
Brc1ccc(-c2csc3ncnc(-n4nnc5ccccc54)c23)cc1 | 58.9 | / | / | 68.5 | / | /
CCCCCCc1cc2cc(C(=O)Nc3ccccc3)c(=O)oc2cc1O | 1.7* | / | / | 1.5* | / | /
Cc1ccc(C(=O)Nc2nc3ccc(S(C)(=O)=O)cc3s2)o1 | 63.8 | 76.9 | 7.4 | 61.2 | 66.5 | 29.2*
Nc1nc(CSc2nnnn2-c2ccccc2)nc(N2CCCc3ccccc32)n1 | 60.8 | 96.2 | 2.9 | 60.8 | 69.7 | 27.8*
COCCNC(=O)C(=O)NCC1OCCCN1S(=O)(=O)c1cccs1 (stereo not given) | 92.9 | / | / | 104.9 | / | /
COC(=O)/C=C1\C(=O)N(c2nc3ccccc3s2)C(=S)N1c1ccc(F)cc1 | 58.1 | 49.7* | 2.8 | 50.4 | 64.4 | 46.3
COc1ccc(C(=O)Oc2ccc(F)cc2C(=O)/C=C/c2ccc(OC)c(OC)c2)cc1 | 101.4 | / | / | 97.6 | / | /
O=C(Nc1nc2ccccc2n1CCOc1ccccc1)c1ccco1 | 15.0 | 65.3 | 6.3 | 16.3 | 73.6 | 41.5
N#CC1=C(N)Oc2n[nH]c(-c3cccs3)c2C1C1CCCCC1 (stereo not given) | 89.5 | 100.0 | 6.5 | 92.1 | 72.0 | 38.3*
